{"source": "paper PMC3729215", "about": "(Bioorganic & medicinal chemistry, 2011)", "key": {"[1]": {"biological_target": "T1, rTRPV1 (Rattus norvegicus, UniProt O35433)", "T1 sequence (O35433 whole entry)": "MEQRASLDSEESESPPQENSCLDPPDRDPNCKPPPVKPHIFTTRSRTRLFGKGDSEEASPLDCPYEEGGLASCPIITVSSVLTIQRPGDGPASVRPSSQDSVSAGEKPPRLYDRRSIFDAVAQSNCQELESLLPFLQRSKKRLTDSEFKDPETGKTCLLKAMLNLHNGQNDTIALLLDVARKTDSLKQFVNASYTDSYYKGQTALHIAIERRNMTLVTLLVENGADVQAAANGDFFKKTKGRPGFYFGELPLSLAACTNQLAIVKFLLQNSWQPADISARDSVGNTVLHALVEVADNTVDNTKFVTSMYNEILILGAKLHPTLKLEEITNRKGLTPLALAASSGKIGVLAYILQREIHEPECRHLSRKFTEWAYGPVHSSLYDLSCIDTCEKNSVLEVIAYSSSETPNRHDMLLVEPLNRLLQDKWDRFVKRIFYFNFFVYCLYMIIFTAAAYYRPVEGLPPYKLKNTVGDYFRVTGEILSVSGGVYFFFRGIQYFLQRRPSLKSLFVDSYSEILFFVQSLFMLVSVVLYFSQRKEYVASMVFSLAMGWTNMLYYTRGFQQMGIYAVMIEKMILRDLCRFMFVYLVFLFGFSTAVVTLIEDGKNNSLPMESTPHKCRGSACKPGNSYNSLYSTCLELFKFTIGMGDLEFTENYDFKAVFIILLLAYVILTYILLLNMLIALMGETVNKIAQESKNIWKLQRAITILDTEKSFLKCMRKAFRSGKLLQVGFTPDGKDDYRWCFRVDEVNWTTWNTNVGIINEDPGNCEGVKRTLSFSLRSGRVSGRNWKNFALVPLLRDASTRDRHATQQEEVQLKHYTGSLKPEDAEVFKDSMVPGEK", "experiment": "[3H]RTX binding competition assay, rat TRPV1 expressed in CHO cells", "method_in_brief": "(§1)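 Both binding and function were measured on rat TRPV1 heterologously expressed in CHO cells. Affinity came from competition with [3H]RTX. Antagonism came from a functional 45Ca2+ uptake assay. Values are mean ± SEM from 3 or more experiments.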"}, "[2]": {"biological_target": "T1, rTRPV1", "assay_type": "cell-based", "conditions": "rTRPV1/CHO", "method_in_brief": "as §1"}}}
{"smiles": "CC(C(=O)NCc1ccc(C(C)(C)C)cc1)c1cc(F)c(NS(C)(=O)=O)c(F)c1", "note": "(stereo not shown) [compound 58, N-(4-tert-Butylbenzyl)-2-[3,5-difluoro-4-(methylsulfonylamino)phenyl]propionamide]", "values": [{"measurement": "fold enhancement in binding affinity compared to 54", "setting": "[1]; rTRPV1/CHO", "result": 2, "unit": "fold"}]}
{"smiles": "C[C@H](C(=O)NCc1ccc(C(C)(C)C)cc1)c1ccc(NS(C)(=O)=O)c(F)c1", "note": "[54S, N-(4-tert-Butylbenzyl)-(2S)-2-[3-fluoro-4-(methylsulfonylamino)phenyl]propionamide]", "values": [{"measurement": "fold enhancement in receptor activity compared to 54", "setting": "[1]; binding and antagonism together", "result": "~2", "unit": "fold"}]}
{"smiles": "CC(C(=O)NCc1ccc(C(C)(C)C)cc1)c1ccc(NS(C)(=O)=O)c(I)c1", "note": "(stereo not shown) [compound 57, N-(4-tert-Butylbenzyl)-2-[3-iodo-4-(methylsulfonylamino)phenyl]propionamide]", "values": [{"measurement": "fold reduction in potency as antagonist compared to 54", "setting": "[2]", "result": 4, "unit": "fold"}]}
{"smiles": "C[C@@H](C(=O)NCc1ccc(C(C)(C)C)cc1)c1ccc(NS(C)(=O)=O)c(F)c1", "note": "[54R, N-(4-tert-Butylbenzyl)-(2R)-2-[3-fluoro-4-(methylsulfonylamino)phenyl]propionamide]", "values": [{"measurement": "fold weaker activity compared with 54S", "setting": "[1]; rTRPV1, binding and antagonism together", "result": "30- to 40 fold"}]}
{"smiles": "CC(C(=O)NCc1ccc(C(C)(C)C)cc1)c1ccc(NS(C)(=O)=O)c(Cl)c1", "note": "(stereo not shown) [compound 55, N-(4-tert-Butylbenzyl)-2-[3-chloro-4-(methylsulfonylamino)phenyl]propionamide]", "values": [{"measurement": "fold reduction in potency as antagonist compared to 54", "setting": "[2]", "result": 4, "unit": "fold"}]}
{"smiles": "CC(C(=O)NCc1ccc(C(C)(C)C)cc1)c1ccc(NS(C)(=O)=O)c(Br)c1", "note": "(stereo not shown) [compound 56, N-(4-tert-Butylbenzyl)-2-[3-bromo-4-(methylsulfonylamino)phenyl]propionamide]", "values": [{"measurement": "fold reduction in potency as antagonist compared to 54", "setting": "[2]", "result": 4, "unit": "fold"}]}
{"smiles": "COc1cc(C(C)C(=O)NCc2ccc(C(C)(C)C)cc2)ccc1NS(C)(=O)=O", "note": "(stereo not shown) [compound 71, N-(4-tert-Butylbenzyl)-2-[3-methoxy-4-(methylsulfonylamino)phenyl]propionamide]", "values": [{"measurement": "fold reduced activity in binding affinity and antagonism", "setting": "[1]; rTRPV1/CHO, binding and antagonism together, compared with 54", "result": "10 to 30", "unit": "fold"}]}
